Tests used:
Format in all cases: functional
[1] = Growth inhibition of human HOP62 cells assessed as cell growth at 10^-7 M incubated for 48 hrs by sulforhodamine B assay; conditions: HOP-62, 48 h, read-out: Activity
[2] = tested on: Malme-3M; assay: Growth inhibition of human MALME-3M cells assessed as cell growth at 10^-6 M incubated for 48 hrs by sulforhodamine B assay; conditions: read-out: Activity
[3] = Growth inhibition of human SF268 cells assessed as cell growth at 10^-5 M incubated for 48 hrs by sulforhodamine B assay; conditions: SF-268, 48 h, read-out: Activity
[4] = tested on: NCI-H522; assay: Growth inhibition of human NCI-H522 cells assessed as cell growth at 10^-5 M incubated for 48 hrs by sulforhodamine B assay; conditions: NCI-H522, 48 h, read-out: Activity
[5] = Growth inhibition of human PC3 cells assessed as cell growth at 10^-8 M incubated for 48 hrs by sulforhodamine B assay; conditions: PC-3, 48 h, read-out: Activity
[6] = Growth inhibition of human PC3 cells assessed as cell growth at 10^-6 M incubated for 48 hrs by sulforhodamine B assay; conditions: PC-3, 48 h, read-out: Activity
[7] = Growth inhibition of human SKOV3 cells assessed as cell growth at 10^-7 M incubated for 48 hrs by sulforhodamine B assay; conditions: SK-OV-3, 48 h, read-out: Activity
[8] = tested on: Malme-3M; assay: Growth inhibition of human MALME-3M cells assessed as cell growth at 10^-8 M incubated for 48 hrs by sulforhodamine B assay; conditions: read-out: Activity
[9] = Growth inhibition of human UACC62 cells assessed as cell growth at 10^-4 M incubated for 48 hrs by sulforhodamine B assay; conditions: UACC-62, 48 h, read-out: Activity
[10] = tested on: SK-MEL-2; assay: Growth inhibition of human SK-MEL-2 cells assessed as cell growth at 10^-4 M incubated for 48 hrs by sulforhodamine B assay; conditions: SK-MEL-2, 48 h, read-out: Activity
[11] = tested on: 786-0; assay: Growth inhibition of human 786-0 cells incubated for 48 hrs by sulforhodamine B assay; conditions: 786-0, 48 h
How it was run: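 Five-dose assay: five concentrations from 10-fold or ½-log serial dilutions. Cells are plated at 5,000–40,000 per well according to doubling time, grown 24 h, then exposed 48 h at 37 °C, 5% CO₂. Fixed with cold 50% TCA (final addition) for 60 min at 4 °C and stained with 0.4% SRB in 1% acetic acid. Bound dye is solubilized in 10 mM Tris base and read at 515 nm. GI₅₀ is where [(Ti−Tz)/(C−Tz)]×100 = 50, with a time-zero plate as Tz.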

[12] = tested on: NCI-H23; assay: Growth inhibition of human NCI-H23 cells assessed as cell growth at 10 uM incubated for 48 hrs by sulforhodamine B assay; conditions: NCI-H23, 48 h, read-out: Activity
[13] = tested on: SR; assay: Growth inhibition of human SR cells assessed as cell growth at 10^-4 M incubated for 48 hrs by sulforhodamine B assay; conditions: read-out: Activity
[14] = tested on: M14; assay: Growth inhibition of human M14 cells assessed as cell growth at 10^-4 M incubated for 48 hrs by sulforhodamine B assay; conditions: M14, 48 h, read-out: Activity
[15] = Growth inhibition of human OVCAR3 cells assessed as cell growth at 10^-8 M incubated for 48 hrs by sulforhodamine B assay; conditions: OVCAR-3, 48 h, read-out: Activity
[16] = Growth inhibition of human HL-60(TB) cells incubated for 48 hrs by sulforhodamine B assay; conditions: HL-60, 48 h
How it was run: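 Five-concentration, 48 h SRB screen (10-fold or ½-log dilutions from a 400× DMSO concentrate; 24 h preincubation at 37 °C, 5% CO₂; time-zero plate; A515). GI50 was solved from (Ti−Tz)/(C−Tz)×100 = 50. TGI was taken where Ti = Tz, and LC50 from (Ti−Tz)/[…].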

[17] = Growth inhibition of human HOP62 cells assessed as cell growth at 10^-4 M incubated for 48 hrs by sulforhodamine B assay; conditions: HOP-62, 48 h, read-out: Activity
[18] = Growth inhibition of human LOXIMVI cells assessed as cell growth at 10^-6 M incubated for 48 hrs by sulforhodamine B assay; conditions: LOX IMVI, read-out: Activity
[19] = Growth inhibition of human SF268 cells assessed as cell growth at 10^-4 M incubated for 48 hrs by sulforhodamine B assay; conditions: SF-268, 48 h, read-out: Activity
[20] = Growth inhibition of human UO31 cells incubated for 48 hrs by sulforhodamine B assay; conditions: UO-31, 48 h; for CC50: read-out: pLC50 (the source's name) (converted)
How it was run: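 Cells were plated at 5,000–40,000 per well according to doubling time and preincubated 24 h at 37 °C in 5% CO2; time-zero plates were then TCA-fixed. Five concentrations (10-fold or ½-log dilutions, DMSO stock) were incubated 48 h. Cells were TCA-fixed, stained with 0.4% SRB and read at 515 nm. GI50 was taken where [(Ti−Tz)/(C−Tz)]×100 = 50.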

[21] = tested on: U-251; assay: Growth inhibition of human U251 cells assessed as cell growth at 10 uM incubated for 48 hrs by sulforhodamine B assay; conditions: U-251, 48 h, read-out: Activity
[22] = tested on: K562; assay: Growth inhibition of human K562 cells assessed as cell growth at 10^-8 M incubated for 48 hrs by sulforhodamine B assay; conditions: K562, 48 h, read-out: Activity
[23] = tested on: CCRF-CEM; assay: Growth inhibition of human CCRF-CEM cells incubated for 48 hrs by sulforhodamine B assay
How it was run: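 Leukemia line in the five-dose format: five concentrations from 10-fold or ½-log serial dilutions. Plated at 5,000–40,000 cells per well, preincubated 24 h, then compound added for 48 h at 37 °C, 5% CO₂. Sulforhodamine B absorbance read at 515 nm. Growth is computed against time-zero (Tz) and control (C) readings; GI₅₀ is where [(Ti−Tz)/(C−Tz)]×100 = 50.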

[24] = tested on: T47D; assay: Growth inhibition of human T47D cells assessed as cell growth at 10^-5 M incubated for 48 hrs by sulforhodamine B assay; conditions: read-out: Activity
[25] = tested on: SK-MEL-5; assay: Growth inhibition of human SK-MEL-5 cells assessed as cell growth at 10^-5 M incubated for 48 hrs by sulforhodamine B assay; conditions: SK-MEL-5, 48 h, read-out: Activity
[26] = read-out: LC50 (the source's name)
[27] = read-out: pLC50 (the source's name) (converted)

## Fc1ccc(-c2nc(Nc3ccc(-c4nc5ccccc5[nH]4)cc3)nc(N3CCOCC3)n2)cc1
[1]
  growth at 0.1 µM: 97%
[2]
  growth at 1 µM: 104%
[3]
  growth at 10 µM: 3%
[4]
  growth at 10 µM: -30%
[5]
  growth at 0.01 µM: 100%
[6]
  growth at 1 µM: 93%
[7]
  growth at 0.1 µM: 98%
[8]
  growth at 0.01 µM: 96%
[9]
  growth at 100 µM: -45%
[10]
  growth at 100 µM: -50%
[11]; read-out: GI50
  GI50: 1.44 µM
[11]; [26]
  CC50: 7.24 µM
[11]; read-out: TGI
  TGI: 3.23 µM
[11]; read-out: pGI50 (converted)
  GI50: 1.45 µM
[11]; [27]
  CC50: 7.24 µM
[11]; read-out: pTGI (converted)
  TGI: 3.24 µM
[12]
  growth at 10 µM: 11.3%
[13]
  growth at 100 µM: 1%
[14]
  growth at 100 µM: -80%
[15]
  growth at 0.01 µM: 102%
[16]; read-out: GI50
  GI50: 1.94 µM
[16]; read-out: LC50
  LC50: > 100 µM
[16]; read-out: TGI
  TGI: 5.67 µM
[16]; read-out: pGI50 (converted)
  GI50: 1.95 µM
[16]; read-out: pLC50 (converted)
  LC50: > 100 µM
[16]; read-out: pTGI (converted)
  TGI: 5.62 µM
[17]
  growth at 100 µM: -33%
[18]
  growth at 1 µM: 91%
[19]
  growth at 100 µM: -4%
[20]
  LC50: > 100 µM
  CC50: > 100 µM
[20]; read-out: GI50
  GI50: 2.16 µM
[20]; read-out: TGI
  TGI: 5.64 µM
[20]; read-out: pGI50 (converted)
  GI50: 2.14 µM
[20]; read-out: pTGI (converted)
  TGI: 5.62 µM
[21]
  growth at 10 µM: 6.38%
[22]
  growth at 0.01 µM: 104%
[23]; read-out: GI50
  GI50: 3.11 µM
[23]; [26]
  CC50: > 100 µM
[23]; read-out: TGI
  TGI: > 100 µM
[23]; read-out: pGI50 (converted)
  GI50: 3.09 µM
[23]; [27]
  CC50: > 100 µM
[23]; read-out: pTGI (converted)
  TGI: > 100 µM
[24]
  growth at 10 µM: -50%
[25]
  growth at 10 µM: -87%

## Clc1ccc(-c2nc(Nc3ccc(-c4nc5ccccc5[nH]4)cc3)nc(N3CCOCC3)n2)cc1
[1]
  growth at 0.1 µM: 93%
[2]
  growth at 1 µM: 111%
[3]
  growth at 10 µM: -80%
[4]
  growth at 10 µM: -76%
[5]
  growth at 0.01 µM: 98%
[6]
  growth at 1 µM: 13%
[7]
  growth at 0.1 µM: 99%
[8]
  growth at 0.01 µM: 96%
[9]
  growth at 100 µM: -13%
[10]
  growth at 100 µM: -40%
[11]; read-out: GI50
  GI50: 0.177 µM
[11]; read-out: TGI
  TGI: 0.348 µM
[11]; read-out: pGI50 (converted)
  GI50: 0.178 µM
[11]; read-out: pTGI (converted)
  TGI: 0.347 µM
[12]
  growth at 10 µM: -83.4%
[13]
  growth at 100 µM: 5%
[14]
  growth at 100 µM: -35%
[15]
  growth at 0.01 µM: 99%
[16]; read-out: GI50
  GI50: 0.216 µM
[16]; read-out: TGI
  TGI: 0.567 µM
[16]; read-out: pGI50 (converted)
  GI50: 0.214 µM
[16]; read-out: pTGI (converted)
  TGI: 0.562 µM
[17]
  growth at 100 µM: -26%
[18]
  growth at 1 µM: -64%
[19]
  growth at 100 µM: -24%
[20]; read-out: GI50
  GI50: 1.51 µM
[20]; read-out: TGI
  TGI: 3.03 µM
[20]; read-out: pGI50 (converted)
  GI50: 1.51 µM
[20]; read-out: pTGI (converted)
  TGI: 3.02 µM
[21]
  growth at 10 µM: -93%
[22]
  growth at 0.01 µM: 96%
[23]; read-out: GI50
  GI50: 0.259 µM
[23]; read-out: TGI
  TGI: 0.687 µM
[23]; read-out: pGI50 (converted)
  GI50: 0.257 µM
[23]; read-out: pTGI (converted)
  TGI: 0.692 µM
[24]
  growth at 10 µM: -62%
[25]
  growth at 10 µM: -94%

## c1ccc2[nH]c(-c3ccc(Nc4nc(N5CCCCC5)nc(N5CCOCC5)n4)cc3)nc2c1
[1]
  growth at 0.1 µM: 96%
[2]
  growth at 1 µM: 98%
[3]
  growth at 10 µM: 5%
[4]
  growth at 10 µM: -24%
[5]
  growth at 0.01 µM: 96%
[6]
  growth at 1 µM: 101%
[7]
  growth at 0.1 µM: 101%
[8]
  growth at 0.01 µM: 86%
[9]
  growth at 100 µM: -38%
[10]
  growth at 100 µM: -68%
[11]; read-out: GI50
  GI50: 1.54 µM
[11]; [26]
  CC50: 6.68 µM
[11]; read-out: TGI
  TGI: 3.21 µM
[11]; read-out: pGI50 (converted)
  GI50: 1.55 µM
[11]; [27]
  CC50: 6.61 µM
[11]; read-out: pTGI (converted)
  TGI: 3.24 µM
[12]
  growth at 10 µM: 19.7%
[13]
  growth at 100 µM: -11%
[14]
  growth at 100 µM: -70%
[15]
  growth at 0.01 µM: 103%
[16]; read-out: GI50
  GI50: 2.42 µM
[16]; read-out: LC50
  LC50: > 100 µM
[16]; read-out: TGI
  TGI: 5.8 µM
[16]; read-out: pGI50 (converted)
  GI50: 2.4 µM
[16]; read-out: pLC50 (converted)
  LC50: > 100 µM
[16]; read-out: pTGI (converted)
  TGI: 5.75 µM
[17]
  growth at 100 µM: -55%
[18]
  growth at 1 µM: 89%
[19]
  growth at 100 µM: -11%
[20]
  LC50: > 100 µM
  CC50: > 100 µM
[20]; read-out: GI50
  GI50: 2 µM
[20]; read-out: TGI
  TGI: 5.14 µM
[20]; read-out: pGI50 (converted)
  GI50: 2 µM
[20]; read-out: pTGI (converted)
  TGI: 5.13 µM
[21]
  growth at 10 µM: 8.02%
[22]
  growth at 0.01 µM: 103%
[23]; read-out: GI50
  GI50: 3.25 µM
[23]; [26]
  CC50: > 100 µM
[23]; read-out: TGI
  TGI: > 100 µM
[23]; read-out: pGI50 (converted)
  GI50: 3.24 µM
[23]; [27]
  CC50: > 100 µM
[23]; read-out: pTGI (converted)
  TGI: > 100 µM
[24]
  growth at 10 µM: -46%
[25]
  growth at 10 µM: -90%

— ChEMBL document CHEMBL3808334, “Synthesis and in vitro evaluation of novel triazine analogues as anticancer agents and their interaction studies with bovine serum albumin” (Eur J Med Chem, 2016)
